According to paper PMC9302689 (British Journal of Clinical Pharmacology, 2022):

Experiments:
healthy male subjects = assay: VAS Bowdle; type: in vivo, human; details: 12-hour post-dose period
Summary of the method: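 Psychedelic effects were rated on 13 lines scored from 0 (not at all) to 100 mm (extremely), twice pre-dose and at 0.5–10 h post-dose. Change from baseline over 12 h was analysed by MMRM with baseline as covariate. The 3 mg dose group, not placebo, served as the reference.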

α1B‐adrenoceptor = target: T1, α1B‐adrenoceptor (Homo sapiens, UniProt P35368); assay: In vitro binding affinity, α1B-adrenoceptor; details: read-out: Ki, α1B-adrenoceptor; preclinical in vitro panel
T1 sequence (P35368 1-520): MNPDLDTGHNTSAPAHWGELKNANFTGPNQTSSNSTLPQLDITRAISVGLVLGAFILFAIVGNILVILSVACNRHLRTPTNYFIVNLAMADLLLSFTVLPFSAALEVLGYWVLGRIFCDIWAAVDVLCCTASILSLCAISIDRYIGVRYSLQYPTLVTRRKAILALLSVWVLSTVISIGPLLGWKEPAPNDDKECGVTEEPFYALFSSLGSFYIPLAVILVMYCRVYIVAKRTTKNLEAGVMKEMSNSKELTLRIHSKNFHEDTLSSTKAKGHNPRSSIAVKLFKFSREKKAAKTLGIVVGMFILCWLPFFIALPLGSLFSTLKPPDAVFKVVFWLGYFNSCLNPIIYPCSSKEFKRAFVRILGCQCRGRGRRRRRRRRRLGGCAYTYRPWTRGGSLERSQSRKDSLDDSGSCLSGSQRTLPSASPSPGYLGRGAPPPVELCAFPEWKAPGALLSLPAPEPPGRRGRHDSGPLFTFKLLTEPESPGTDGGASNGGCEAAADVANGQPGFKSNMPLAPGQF

[1] = Preclinical pharmacokinetic studies; type: in vivo; details: dogs and rats, oral administration
rats = assay: Preclinical multiple dose toxicology study in rats; type: in vivo
neuronal abnormalities = assay: Preclinical test for neuronal abnormalities; type: in vivo; details: up to a HED of 3360 mg

For `CN1CCC23CCCCC2C1Cc1ccc(C(N)=O)cc13` (stereo not drawn) [ALKS 7119, (9α, 13α)‐17‐methylmorphinan‐3‐carboxamide], the “VAS Bowdle “external perception”, LSM CFB” value (healthy male subjects; 3 mg single oral dose) was 0.00, the “VAS Bowdle “feeling high”, LSM CFB” value (healthy male subjects; 3 mg single oral dose) was 0.00 and the “VAS Bowdle “internal perception”, LSM CFB” value (healthy male subjects; 3 mg single oral dose) was 0.00. For the same compound, the “VAS Bowdle “external perception”, LSM CFB” value (healthy male subjects; 10 mg single oral dose) was 0.00, the “VAS Bowdle “feeling high”, LSM CFB” value (healthy male subjects; 10 mg single oral dose) was 0.00 and the “VAS Bowdle “internal perception”, LSM CFB” value (healthy male subjects; 10 mg single oral dose) was 0.00. For the same compound, the “VAS Bowdle “external perception”, LSM CFB” value (healthy male subjects; 25 mg single oral dose) was 0.00, the “VAS Bowdle “feeling high”, LSM CFB” value (healthy male subjects; 25 mg single oral dose) was 0.00 and the “VAS Bowdle “internal perception”, LSM CFB” value (healthy male subjects; 25 mg single oral dose) was 0.00. The “VAS Bowdle “external perception”, LSM CFB” value (healthy male subjects; 50 mg single oral dose) was 0.00, the “VAS Bowdle “feeling high”, LSM CFB” value (healthy male subjects; 50 mg single oral dose) was 0.00 and the “VAS Bowdle “internal perception”, LSM CFB” value (healthy male subjects; 50 mg single oral dose) was 0.00. The “VAS Bowdle “external perception”, LSM CFB” value (healthy male subjects; 75 mg single oral dose) was 0.00, the “VAS Bowdle “feeling high”, LSM CFB” value (healthy male subjects; 75 mg single oral dose) was 0.00 and the “VAS Bowdle “internal perception”, LSM CFB” value (healthy male subjects; 75 mg single oral dose) was 0.00. The “VAS Bowdle “external perception”, LSM CFB” value (healthy male subjects; 100 mg single oral dose) was 0.00, the “VAS Bowdle “feeling high”, LSM CFB” value (healthy male subjects; 100 mg single oral dose) was 0.00 and the “VAS Bowdle “internal perception”, LSM CFB” value (healthy male subjects; 100 mg single oral dose) was 0.00. The “VAS Bowdle “external perception”, LSM CFB” value (healthy male subjects; 125 mg single oral dose) was 0.00, the “VAS Bowdle “feeling high”, LSM CFB” value (healthy male subjects; 125 mg single oral dose) was 0.00 and the “VAS Bowdle “internal perception”, LSM CFB” value (healthy male subjects; 125 mg single oral dose) was 0.00. For the same compound, the “VAS Bowdle “external perception”, LSM CFB” value (healthy male subjects; 150 mg single oral dose) was 0.00, the “VAS Bowdle “feeling high”, LSM CFB” value (healthy male subjects; 150 mg single oral dose) was 0.00 and the “VAS Bowdle “internal perception”, LSM CFB” value (healthy male subjects; 150 mg single oral dose) was 0.00. The “VAS Bowdle “external perception”, LSM CFB” value (healthy male subjects; 175 mg single oral dose) was 0.00, the “VAS Bowdle “feeling high”, LSM CFB” value (healthy male subjects; 175 mg single oral dose) was 0.00 and the “VAS Bowdle “internal perception”, LSM CFB” value (healthy male subjects; 175 mg single oral dose) was 0.00. The “VAS Bowdle “external perception”, LSM CFB” value (healthy male subjects; 200 mg single oral dose) was 0.00, the “VAS Bowdle “feeling high”, LSM CFB” value (healthy male subjects; 200 mg single oral dose) was 0.00 and the “VAS Bowdle “internal perception”, LSM CFB” value (healthy male subjects; 200 mg single oral dose) was 0.00. For the same compound, the Ki (α1B‐adrenoceptor) was 1.8 µM, the “median time to maximum plasma concentration (tmax)” value [1] was 30 min and the “human equivalent dose (HED) of NOAEL” value (rats; rat NOAEL, body surface area extrapolation per FDA guidelines) was 96 mg. The NOAEL (rats; rats, multiple dose toxicology) was 10 mg/kg and the “Potential to induce neuronal abnormalities” value (neuronal abnormalities) was “no potential to induce neuronal abnormalities”.
